Activity, Kd and IC50 data for 57 compounds are collected here from ChEMBL document CHEMBL4041481, “Linker-switch approach towards new ATP binding site inhibitors of DNA gyrase B” (Eur J Med Chem, 2017).

Molecules are shown by their SMILES. pIC50, pKd: −log10 of the molar value.

The target in experiment [1] is DNA gyrase subunit B (Escherichia coli) (UniProt P0AES6). The experiment in a line: Inhibition of Escherichia coli DNA ATCC 25922 gyrase B assessed as residual activity at 100 uM using relaxed pNO1 DNA as substrate incubated for 30 mins and measured by sybrGOLD staining based fluorescence assay. Conditions: Escherichia coli ATCC 25922; call rule not given here. The gist of the method:
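Gyrase supercoiling with 1.5 U enzyme and 0.75 µg relaxed pNO1 plasmid. 30 min at 37 °C, stopped with pH 5.0 TF buffer. Triplex capture on immobilized biotinylated oligonucleotide, 30 min at room temperature. Residual activity at 100 µM; 1% DMSO negative control.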

The target of experiment [2] is T1, DNA gyrase subunit B (Escherichia coli, UniProt P0AES6). As to the kind of experiment: Binding affinity to Escherichia coli ATCC 25922 DNA gyrase B by surface plasmon resonance assay. The method in brief: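 Running buffer: 10 mM Hepes, 150 mM NaCl, 3 mM EDTA, 0.005% P20, pH 7.4, plus 1% DMSO. Injections at 30 µL/min for 90 s, 120 s dissociation. At least eight concentrations, three parallel titrations. Kd from 1:1 steady-state fit of responses 5 s before injection end.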

The target in experiment [3] is DNA gyrase subunit B (Staphylococcus aureus) (UniProt P0A0K8). The experiment in a line: Inhibition of Staphylococcus aureus DNA gyrase B assessed as residual activity at 100 uM using relaxed pNO1 DNA as substrate incubated for 30 mins and measured by sybrGOLD staining based fluorescence assay. The gist of the method: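 Gyrase supercoiling with 1.5 U enzyme and 0.75 µg relaxed pNO1 plasmid. 30 min at 37 °C, stopped with pH 5.0 TF buffer. Triplex capture on immobilized biotinylated oligonucleotide, 30 min at room temperature. Washed, SybrGOLD-stained, fluorescence 485/535 nm. Residual activity at 100 µM; 1% DMSO negative control.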
Sequence of DNA gyrase subunit B (Staphylococcus aureus) (P0A0K8 2-644 limits assumed): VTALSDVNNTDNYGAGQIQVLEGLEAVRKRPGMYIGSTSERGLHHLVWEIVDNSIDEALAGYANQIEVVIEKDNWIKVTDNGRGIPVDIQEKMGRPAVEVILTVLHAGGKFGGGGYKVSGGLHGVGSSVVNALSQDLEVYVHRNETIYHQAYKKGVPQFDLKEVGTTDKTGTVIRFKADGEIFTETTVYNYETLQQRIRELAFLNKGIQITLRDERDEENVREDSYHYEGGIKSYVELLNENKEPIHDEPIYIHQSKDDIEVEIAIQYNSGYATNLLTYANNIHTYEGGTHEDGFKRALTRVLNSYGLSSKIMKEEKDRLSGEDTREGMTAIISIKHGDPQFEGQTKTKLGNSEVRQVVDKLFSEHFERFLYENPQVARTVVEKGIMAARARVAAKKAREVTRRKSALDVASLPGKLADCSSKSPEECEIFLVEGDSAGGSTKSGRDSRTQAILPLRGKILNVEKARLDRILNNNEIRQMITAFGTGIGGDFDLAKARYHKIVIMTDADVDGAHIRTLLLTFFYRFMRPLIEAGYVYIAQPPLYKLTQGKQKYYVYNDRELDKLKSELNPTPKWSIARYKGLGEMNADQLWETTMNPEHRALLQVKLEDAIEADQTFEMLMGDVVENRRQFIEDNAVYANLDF

Experiment [4] addresses T1, DNA gyrase subunit B. As to the kind of experiment: Inhibition of Escherichia coli ATCC 25922 DNA gyrase B using relaxed pNO1 DNA as substrate incubated for 30 mins and measured by sybrGOLD staining based fluorescence assay.
The target in experiment [5] is DNA gyrase subunit B (Staphylococcus aureus, UniProt P0A0K8). The experiment in a line: Inhibition of Staphylococcus aureus DNA gyrase B using relaxed pNO1 DNA as substrate incubated for 30 mins and measured by sybrGOLD staining based fluorescence assay.
Sequence of DNA gyrase subunit B (Staphylococcus aureus, UniProt P0A0K8) (P0A0K8 whole entry): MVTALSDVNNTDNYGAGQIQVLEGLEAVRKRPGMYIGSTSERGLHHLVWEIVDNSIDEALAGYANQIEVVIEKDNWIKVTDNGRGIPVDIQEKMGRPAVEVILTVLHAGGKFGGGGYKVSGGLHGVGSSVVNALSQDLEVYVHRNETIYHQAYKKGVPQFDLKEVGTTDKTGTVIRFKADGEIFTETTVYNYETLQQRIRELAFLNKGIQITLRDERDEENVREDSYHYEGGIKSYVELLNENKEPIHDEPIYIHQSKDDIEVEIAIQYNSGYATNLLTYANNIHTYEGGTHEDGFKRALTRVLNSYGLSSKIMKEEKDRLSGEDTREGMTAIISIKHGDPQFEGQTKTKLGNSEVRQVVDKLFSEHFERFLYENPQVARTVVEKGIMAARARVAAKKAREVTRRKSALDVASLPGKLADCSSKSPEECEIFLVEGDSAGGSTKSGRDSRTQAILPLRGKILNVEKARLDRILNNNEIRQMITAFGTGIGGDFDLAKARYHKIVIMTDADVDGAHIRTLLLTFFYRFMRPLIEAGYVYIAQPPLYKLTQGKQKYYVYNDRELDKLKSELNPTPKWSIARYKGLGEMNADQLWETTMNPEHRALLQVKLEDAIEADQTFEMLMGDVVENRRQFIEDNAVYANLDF
The nature of experiment [6]: Inhibition of Escherichia coli DNA gyrase using relaxed pBR322 DNA as substrate after 3 hrs by agarose electrophoresis.
Experiment [7] in a line: Inhibition of Staphylococcus aureus DNA gyrase using relaxed pBR322 DNA as substrate after 3 hrs by agarose electrophoresis.

Turning to `O=C(O)c1ccc(C(=O)N2CCC(NC(=O)c3cc4ccccc4[nH]3)CC2)cc1`, the Activity in experiment [1] worked out at 100%.
The compound `O=C(O)c1ccc(C(=O)N2CCC(NC(=O)c3cc(Br)c(Br)[nH]3)CC2)cc1` had a pKd at DNA gyrase subunit B [2] of 3.59. The Activity in experiment [3] came out at 84%. The compound further gave a negative logarithm of the IC50 (pIC50) against DNA gyrase subunit B [4] of 4.83.
As to `C=CCN(C(=O)c1cc2ccccc2[nH]1)C1CCN(C(=O)CCC(=O)OC)CC1`, the Activity in experiment [1] is 100%.
The same measure, in the same setting: as for `O=C(O)CCC(=O)N1CCC(NC(=O)c2ccc[nH]2)CC1`, the figure is 100%.
The same measure, in the same setting: the same measure for `N#Cc1ccc(C(=O)N2CCC(NC(=O)c3cc(Br)c(Br)[nH]3)CC2)cc1`: 100%.
Regarding `O=C(O)CNC(=O)[C@H]1CC[C@H](NC(=O)c2cc(Br)c(Br)[nH]2)CC1`, the pIC50 on DNA gyrase subunit B [4] was 4.82.
Take `O=C(O)CC(=O)N1CCN(C(=O)c2cc(Br)c(Br)[nH]2)CC1`: on DNA gyrase subunit B [5], the IC50 entry is “Not Active”. The same compound showed a pIC50 against DNA gyrase subunit B [4] of 2.97.
At DNA gyrase subunit B [4], `COC(=O)CC(=O)N1CCC(NC(=O)c2cc(Br)c(Br)[nH]2)CC1` gave a pIC50 of 4.86.
`COC(=O)CC(=O)N1CCC(NC(=O)c2cc3ccccc3[nH]2)CC1`: in experiment [1], the Activity was determined as 100%.
At DNA gyrase subunit B [4], `O=C(O)CCNC(=O)[C@H]1CC[C@@H](NC(=O)c2cc(Br)c(Br)[nH]2)CC1` gave a pIC50 of 4.00.
Consider `COC(=O)CCC(=O)N1CCC(NC(=O)c2ccc[nH]2)CC1`, for which, in experiment [1], the Activity was determined as 100%.
For the compound `O=C(O)CC(=O)N1CCC(NC(=O)c2cc3ccccc3[nH]2)CC1`, the pIC50 against DNA gyrase subunit B [4] is 4.00.
On to `CC(C)(C)OC(=O)N1CCC(NC(=O)c2cc3ccccc3[nH]2)CC1`, for which, in experiment [1], the Activity came to 100%.
Still for that read-out and setting: as for `O=C(O)CCC(=O)N1CCC(N(Cc2ccccc2)C(=O)c2cc3ccccc3[nH]2)CC1`, the figure is 100%.
As for `O=C(NC1CCN(C(=O)c2ccc(O)c(O)c2)CC1)c1cc(Cl)c(Cl)[nH]1`, the pIC50 against DNA gyrase subunit B [4] was 5.09.
For the compound `O=C(O)c1cccc(CN2CCC(NC(=O)c3cc(Br)c(Br)[nH]3)CC2)c1`, the pKd at DNA gyrase subunit B [2] is 4.95. Moreover, the Activity in experiment [3] turned out to be 100%. On DNA gyrase subunit B [4], this compound had a pIC50 of 4.31.
Regarding `COC(=O)c1ccc(C(=O)N2CCC(NC(=O)c3cc(Br)c(Br)[nH]3)CC2)cc1`, the pIC50 at DNA gyrase subunit B [4] is 3.32.
Turning to `O=C(O)c1ccc(CN2CCC(NC(=O)c3cc(Br)c(Br)[nH]3)CC2)cc1`, the Activity in experiment [3] was determined as 100%. This compound also had a pIC50 on DNA gyrase subunit B [4] of 4.20.
As for `COC(=O)CCC(=O)N1CCC(NC(=O)c2[nH]c(C)c(Cl)c2Cl)CC1`, the pIC50 at DNA gyrase subunit B [4] is 4.70.
As to `O=C(NC1CCN(C(=O)c2ccc(O)c(O)c2)CC1)c1cc2ccccc2[nH]1`, the pIC50 on DNA gyrase subunit B [4] is 3.82.
For `COC(=O)CCC(=O)N1CCC(NC(=O)c2cc3ccccc3[nH]2)CC1`, the Activity in experiment [1] was 100%.
Still for that read-out and setting: the same measure for `COC(=O)CC(=O)N1CCN(C(=O)c2cc(Br)c(Br)[nH]2)CC1`: 78%.
Take `CCOC(=O)C(=O)N1CCC(NC(=O)c2cc(Br)c(Br)[nH]2)CC1`: in experiment [3], the Activity came to 74%. The compound further showed a negative logarithm of the IC50 (pIC50) at DNA gyrase subunit B [4] of 5.36.
As for `COC(=O)CCNC(=O)[C@H]1CC[C@H](NC(=O)c2cc(Br)c(Br)[nH]2)CC1`, the Activity in experiment [1] is 100%.
The compound `O=C(O)CCC(=O)N1CCC(NC(=O)c2cc(Br)c(Br)[nH]2)CC1` had a pKd at DNA gyrase subunit B [2] of 4.90. Besides, the pIC50 on DNA gyrase subunit B [5] (read-out: IC50) was 4.03; at DNA gyrase subunit B [4], 5.81.
As for `O=C(O)CCC(=O)N1CCC(NC(=O)c2cc3ccccc3[nH]2)CC1`, the Activity in experiment [1] stood at 100%.
Regarding `O=C(O)CCC(=O)N1CCC(N(Cc2ccccc2)C(=O)c2cc(Br)c(Br)[nH]2)CC1`, at DNA gyrase subunit B [2], the negative-log Kd (pKd) is 4.95. Further, on DNA gyrase subunit B [4], the pIC50 is 4.31.
`COC(=O)CCC(=O)N1CCC(N(Cc2ccccc2)C(=O)c2cc(Br)c(Br)[nH]2)CC1`: in experiment [1], the Activity was determined as 100%.
Same read-out and setting: as for `COC(=O)c1cccc(CN2CCC(NC(=O)c3cc(Br)c(Br)[nH]3)CC2)c1`, the figure is 100%; as for `COC(=O)CNC(=O)[C@H]1CC[C@@H](NC(=O)c2cc(Br)c(Br)[nH]2)CC1`, 100%; as for `C=CCN(C(=O)c1cc2ccccc2[nH]1)C1CCN(C(=O)CCC(=O)O)CC1`, 100%.
On the same count and under the same terms, the same measure for `Nc1ncc(C(=O)N2CCN(C(=O)c3c[nH]c4ccccc34)CC2)[nH]1`: 100%; for `Nc1ncc(C(=O)N2CCN(C(=O)c3ccc[nH]3)CC2)[nH]1`: 100%.
On the same count and under the same terms, the same measure for `O=C(O)CCNC(=O)[C@H]1CC[C@H](CNC(=O)c2cc(Br)c(Br)[nH]2)CC1`: 100%.
Take `O=C(NC1CCN(C(=O)c2ccc(O)c(O)c2)CC1)c1cc(Br)c(Br)[nH]1`: the pIC50 at DNA gyrase subunit B [4] was 5.55.
With `COC(=O)CCC(=O)N1CCC(N(Cc2ccccc2)C(=O)c2cc3ccccc3[nH]2)CC1`, in experiment [1], the Activity turned out to be 100%.
Consider `CC(C)(C)OC(=O)N1CCC(NC(=O)c2cc(Br)c(Br)[nH]2)CC1`, for which the pIC50 against DNA gyrase subunit B [4] is less than 4.30.
Still for that read-out and setting: the same measure for `Cc1[nH]c(C(=O)NC2CCN(C(=O)CCC(=O)O)CC2)c(Cl)c1Cl`: 6.32.
On to `CO[C@@H]1[C@@H](OC(N)=O)[C@@H](O)[C@H](Oc2ccc3c(O)c(NC(=O)c4ccc(O)c(CC=C(C)C)c4)c(=O)oc3c2C)OC1(C)C` [NOVOBIOCIN], for which the pIC50 is 7.10 in experiment [6] and 8.00 in experiment [7].
With `Nc1ncc(C(=O)N2CCN(C(=O)c3cccnc3)CC2)[nH]1`, in experiment [1], the Activity is 100%.
With `C=CCN(C(=O)c1cc(Br)c(Br)[nH]1)C1CCN(C(=O)CCC(=O)O)CC1`, the Activity in experiment [1] amounted to 29%.
The compound `O=C(O)C(=O)N1CCC(NC(=O)c2cc(Br)c(Br)[nH]2)CC1` showed a pIC50 at DNA gyrase subunit B [4] of 4.31.
In the case of `C=CCN(C(=O)c1cc(Br)c(Br)[nH]1)C1CCN(C(=O)CCC(=O)OC)CC1`, the Activity in experiment [1] stood at 36%.
Take `O=C(O)CCNC(=O)[C@H]1CC[C@H](NC(=O)c2cc(Br)c(Br)[nH]2)CC1`: the Activity in experiment [1] worked out at 100%.
Turning to `O=C(O)CCCC(=O)N1CCC(NC(=O)c2cc(Br)c(Br)[nH]2)CC1`, in experiment [3], the Activity was 71%. This compound showed a pIC50 against DNA gyrase subunit B [4] of 5.50.
As to `COC(=O)CCNC(=O)[C@H]1CC[C@@H](NC(=O)c2cc(Br)c(Br)[nH]2)CC1`, in experiment [1], the Activity was 100%.
Consider `O=C(O)CC(=O)N1CCC(NC(=O)c2cc(Br)c(Br)[nH]2)CC1`, for which, in experiment [3], the Activity was determined as 80%. This compound also gave a pIC50 against DNA gyrase subunit B [4] of 4.97.
`O=C(O)CNC(=O)[C@H]1CC[C@@H](NC(=O)c2cc(Br)c(Br)[nH]2)CC1`: the Activity in experiment [1] was found to be 100%.
For `COC(=O)CCNC(=O)[C@H]1CC[C@H](CNC(=O)c2cc(Br)c(Br)[nH]2)CC1`, the Activity in experiment [1] came to 100%.
Same read-out and setting: the same measure for `COC(=O)CNC(=O)[C@H]1CC[C@H](CNC(=O)c2cc(Br)c(Br)[nH]2)CC1`: 100%; for `Nc1ncc(C(=O)N2CCN(C(=O)[C@@H]3CCCN3)CC2)[nH]1`: 100%; for `COC(=O)CNC(=O)[C@H]1CC[C@H](NC(=O)c2cc(Br)c(Br)[nH]2)CC1`: 100%.
Same read-out and setting: as for `COC(=O)c1ccc(CN2CCC(NC(=O)c3cc(Br)c(Br)[nH]3)CC2)cc1`, the figure is 100%; as for `Nc1ncc(C(=O)N2CCN(Cc3ccc[nH]3)CC2)[nH]1`, 100%; as for `COC(=O)c1ccc(C(=O)N2CCC(NC(=O)c3cc4ccccc4[nH]3)CC2)cc1`, 88%.
The compound `COC(=O)CCCC(=O)N1CCC(NC(=O)c2cc(Br)c(Br)[nH]2)CC1` showed a pIC50 against DNA gyrase subunit B [4] of 4.95.
Take `COC(=O)CCC(=O)N1CCC(NC(=O)c2cc(Br)c(Br)[nH]2)CC1`: the negative-log IC50 (pIC50) against DNA gyrase subunit B [4] is 4.68.
